Laboratory results from publication PMC6722387 (Cellular and Molecular Gastroenterology and Hepatology, 2019).

Key:
[1] = tested on: human intestinal tissue; conditions: human intestinal tissue / human in vivo; cited from earlier work
[2] = tested on: human iPS-IECMs; assay: Determination of Fg value; assay type: in vitro ADME; conditions: 3 μM MDZ apical, 60-minute incubation
Procedure, shortened: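 Monolayers on inserts were preincubated 10 min at 37°C in HBSS with 10 mM HEPES, pH 7.4. Apical: 3 μM midazolam in HBSS; basolateral: HBSS with 0.1% DMSO. After 60 min at 37°C, both chambers and the twice-washed cells were collected into acetonitrile/ethanol (7:3) with candesartan internal standard. Midazolam and 1′-OH midazolam were quantified by UPLC-MS/MS. Fg was derived from summed metabolite across all compartments plus basolateral and cellular midazolam.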

[3] = tested on: human iPS-IECMs; assay: LY permeability test across human iPS-IECMs; assay type: in vitro ADME; conditions: Ad-LacZ- and Ad-TF-transduced cells; apical to basolateral; 60 μM LY, 70 min, 37°C

Molecule | Fg (fraction passing the gut wall) [1] | Fg (fraction passing the gut wall) [2] | Lucifer yellow (LY) Papp [3]
Cc1ncc2n1-c1ccc(Cl)cc1C(c1ccccc1F)=NC2 [MDZ, midazolam] | 0.57 | 0.73 | –
LY CH Dipotassium Salt | – | – | approximately 0.44 ×10^–6 cm/s
